This note sets out measurements from PMC3774303 (Journal of medicinal chemistry, 2013).

Assay [1] addresses T1, T-L activity of purified 20S rabbit proteasome (Oryctolagus cuniculus, UniProt G1SWK8).
T1 sequence (G1SWK8 44-271): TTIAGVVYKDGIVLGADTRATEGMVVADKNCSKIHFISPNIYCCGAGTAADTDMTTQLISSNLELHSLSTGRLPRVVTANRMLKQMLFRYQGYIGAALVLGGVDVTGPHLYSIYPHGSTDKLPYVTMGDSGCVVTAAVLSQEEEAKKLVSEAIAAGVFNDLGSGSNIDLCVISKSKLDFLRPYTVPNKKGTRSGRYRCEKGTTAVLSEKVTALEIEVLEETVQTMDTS
The assay is described as follows: T-L proteolytic activity assay, fluorogenic peptide Bz-Val-Gly-Arg-AMC. Format: biochemical.

For assay [2], the target named is PGPH-L activity of purified 20S rabbit proteasome (Oryctolagus cuniculus, UniProt G1T235). Description: PGPH-L proteolytic activity assay, fluorogenic peptide Z-Leu-Leu-Glu-AMC. Format: biochemical.
The next assay deals with MDA-MB-468 cells. Description: MTT proliferation/survival assay. Format: cell-based, human. To be noted: 120 h incubation. A digest of the protocol:
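MDA-MB-468 cells were grown in DMEM with 10% FBS and penicillin/streptomycin at 37 °C in 5% CO2, then attached overnight. They were exposed to varying inhibitor concentrations for 120 h. MTT (1 mg/ml in fresh medium) was added for 3 h, formazan dissolved in DMSO, and absorbance read at 540 nm. IC50 came from the fit Y = M + (L–M)/(1+10^(X–logIC50)).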

The test system of assay [3] is CT-L activity of rabbit 20S proteasome. The assay is described as follows: Dialysis using purified rabbit 20S proteasome. Format: biochemical. In short, it runs like this: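 Dialysed (3500 MWCO) against assay buffer at 4 °C; sampled at 0, 0.25, 1, 2, 4 and 18 h. CT-L activity read with 20 μM Suc-LLVY-AMC, 1 h at 37 °C, AMC ex 355/em 460 nm. Normalised to DMSO control.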

Assay [4] deals with T2, CT-L proteolytic activity of the purified rabbit 20S proteasome (Oryctolagus cuniculus, UniProt G1T4Q9).
T2 sequence (G1T4Q9 60-263): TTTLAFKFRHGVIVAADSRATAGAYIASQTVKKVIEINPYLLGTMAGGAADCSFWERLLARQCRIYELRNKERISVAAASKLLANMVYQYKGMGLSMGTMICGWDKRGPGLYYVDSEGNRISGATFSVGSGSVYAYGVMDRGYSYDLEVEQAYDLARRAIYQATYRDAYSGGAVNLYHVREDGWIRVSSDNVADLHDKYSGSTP
Description: CT-L proteolytic activity assay, fluorogenic peptide Suc-Leu-Leu-Val-Tyr-AMC. Format: biochemical. To be noted: for fold loss of CT-L activity compared to 11ad: relative to 11ad; for IC50: IC50 (μM) CT-L, 1 nM purified 20S rabbit proteasome, 20 μM Suc-Leu-Leu-Val-Tyr-AMC, 1 h at 37 °C, average of 2 or more determinations.

The target in assay [5] is proteasomal CT-L activity in intact human MDA-MB-468 cancer cells (Homo sapiens, UniProt P28074). The assay is described as follows: CT-L activity in intact MDA-MB-468 cells. Format: cell-based.

Usually IC50 stands for the midpoint of a concentration-inhibition curve. High values mean weaker potency in that assay, low ones greater potency in that assay.

“Also recorded” adds a separate entry of the source. Where only a bound is given, the exact number is not on record here.

`Cc1ccc(OCC(=O)N(Cc2nc(-c3ccc(C)cc3)no2)C(C)C)cc1` [Compound 1, N-Isopropyl-N-((3-p-tolyl-1,2,4-oxadiazol-5-yl)methyl)-2-(p-tolyloxy)acetamide]: the IC50 in assay [1] and in assay [2] was > 100 µM throughout. Besides, the “inhibition of tumor cell survival/proliferation (MTT)” value in the assay with MDA-MB-468 cells is “inhibited survival/proliferation”. For the same compound, the “time to full recovery of CT-L activity upon dialysis” value in assay [3] (pre-incubation with 10 μM compound for 30 min, dialysis at 4 °C) is ≤ 2 h.
In the case of `CCCc1ccc(OCC(=O)N(Cc2nc(-c3cccnc3)no2)C(C)C)cc1` [Compound 11ad], the “fold more potent than 1 (CT-L IC50)” value in assay [4] (relative to compound 1) is listed as 22 fold. Also, the IC50 in assay [1] was > 100 µM; in assay [2] it was > 100 µM; in assay [5], 0.37 µM. The “inhibition of tumor cell survival/proliferation (MTT)” value in the assay with MDA-MB-468 cells was “inhibited survival/proliferation; also recorded: anti-proliferative activity at low micromolar concentrations”.
In the case of `CCCc1ccc(OCC(=O)N(Cc2nc(-c3cnccn3)no2)C(C)C)cc1` [Compound 11am, N-Isopropyl-2-(4-propylphenoxy)-N-((3-(pyrazin-2-yl)-1,2,4-oxadiazol-5-yl)methyl)acetamide], the “fold loss of CT-L activity compared to 11ad” value in assay [4] was 3 fold.
Consider `CCCc1ccc(OCC(=O)N(Cc2nc(-c3ncccn3)no2)C(C)C)cc1` [Compound 11ao, N-Isopropyl-2-(4-propylphenoxy)-N-((3-(pyrimidin-2-yl)-1,2,4-oxadiazol-5-yl)methyl)acetamide], for which the “fold loss of CT-L activity compared to 11ad” value in assay [4] was determined as 40 fold.
As to `CC(C)N(Cc1nc(-c2ccccc2)no1)C(=O)COc1ccccc1` [Compound 11j, N-Isopropyl-2-phenoxy-N-((3-phenyl-1,2,4-oxadiazol-5-yl)methyl)acetamide], in assay [4] (relative to compound 1), the “fold loss of CT-L activity compared to 1” value came to 10 fold.
The same measure, in the same setting: the value for `Cc1ccc(-c2noc(CN(C(=O)COc3ccccc3)C(C)C)n2)cc1` [Compound 11k, N-Isopropyl-2-phenoxy-N-((3-p-tolyl-1,2,4-oxadiazol-5-yl)methyl)acetamide] was 14 fold; that for `CC(C)N(Cc1nc(-c2ccc(C(F)(F)F)cc2)no1)C(=O)COc1ccccc1` [Compound 11l, N-Isopropyl-2-phenoxy-N-((3-(4-(trifluoromethyl)phenyl)-1,2,4-oxadiazol-5-yl)methyl)acetamide] was 18 fold.
Take `CC(C)N(Cc1nc(-c2ccccc2)no1)C(=O)COc1ccc(-c2ccccc2)cc1` [Compound 11q, 2-(Biphenyl-4-yloxy)-N-isopropyl-N-((3-phenyl-1,2,4-oxadiazol-5-yl)methyl)acetamide]: the IC50 in assay [4] was > 10 µM.
Still for that read-out and setting: the value for `CC(C)N(Cc1nc(-c2ccccc2)no1)C(=O)COc1ccc2cc(Br)ccc2c1` [Compound 11r, 2-(6-Bromonaphthalen-2-yloxy)-N-isopropyl-N-((3-phenyl-1,2,4-oxadiazol-5-yl)methyl)acetamide] was > 10 µM.
Consider `CC(C)N(Cc1nc(-c2ccccc2)no1)C(=O)COc1ccc(F)cc1` [Compound 11s, 2-(4-Fluorophenoxy)-N-isopropyl-N-((3-phenyl-1,2,4-oxadiazol-5-yl)methyl)acetamide], for which the “fold loss of CT-L inhibitory activity compared to 11b” value in assay [4] (relative to 11b) is on record as 16 fold.
With `Cc1ccc(OCC(=O)N(Cc2nc(-c3ccc(C)cc3)no2)CC(C)C)cc1` [Compound 12a, N-Isobutyl-N-((3-p-tolyl-1,2,4-oxadiazol-5-yl)methyl)-2-(p-tolyloxy)acetamide], the “fold loss of CT-L activity compared to 1” value in assay [4] (relative to compound 1) was determined as 4 fold.
As for `CCN(Cc1nc(-c2ccc(C)cc2)no1)C(=O)COc1ccc(C)cc1` [Compound 12b, N-Ethyl-N-((3-p-tolyl-1,2,4-oxadiazol-5-yl)methyl)-2-(p-tolyloxy)acetamide], the “fold loss of CT-L activity compared to 1” value in assay [4] (relative to compound 1) was found to be 10 fold.
Turning to `Cc1ccc(CNC(=O)N(Cc2nc(-c3ccccc3)no2)C(C)C)cc1` [Compound 14, 1-Isopropyl-3-(4-methylbenzyl)-1-((3 phenyl-1,2,4-oxadiazol-5-yl)methyl)urea], the IC50 in assay [4] was > 10 µM.
In the case of `Cc1ccc(OCC(=O)N(CCc2nc(-c3ccccc3)no2)C(C)C)cc1` [Compound 23, N-Isopropyl-N-(2-(3-phenyl-1,2,4-oxadiazol-5-yl)ethyl)-2-(p-tolyloxy)acetamide], the IC50 in assay [4] was > 10 µM.
`CC(=O)N[C@@H](CSC(=O)[C@]1([C@@H](O)C(C)C)NC(=O)[C@H](C)[C@@H]1O)C(=O)O` [lactacystin, reference compound]: the “CT-L activity recovered upon dialysis” value in assay [3] (after 18 hours of dialysis, lactacystin 2.5 μM) is listed as “very little CT-L activity was recovered”.
